{"source": "ChEMBL document CHEMBL5303300", "about": "“EUbOPEN Chemogenomics Library - Multiplex” (2023)", "key": {"U2OS": {"tested_on": "U2OS", "test": "Multiplex assay against U2OS", "format": "toxicity, cell-based", "conditions": "human, number of replicates 2", "summary_of_the_method": "(§1)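 With compound added, live cells were imaged on a CQ1 microscope at 37°C and 5% CO2; staining with Hoechst33342, BioTracker Green Microtubule Cytoskeleton Dye, MitoTracker Red and Annexin V Alexa Fluor 680 had been done at seeding. The CellPathfinder machine-learning gating scheme split cells into Hoechst high-intensity objects or normal cells, normal cells into healthy, pyknosed or fragmented nuclei, and pyknosed cells into mitotic or apoptotic. The tubulin, mitochondrial-mass and membrane-permeability phenotypes are per cents of healthy-nucleus cells.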"}, "HEK-293T": {"tested_on": "HEK-293T", "test": "Multiplex assay against HEK293T", "format": "toxicity, cell-based", "conditions": "human, number of replicates 2", "summary_of_the_method": "as §1"}, "[1]": {"conditions": "24 h, 10 µM, compound concentration 10 uM"}, "[2]": {"conditions": "48 h, 1 µM, compound concentration 1 uM"}, "[3]": {"conditions": "48 h, 10 µM, compound concentration 10 uM"}, "[4]": {"conditions": "12 h, 1 µM, compound concentration 1 uM"}, "[5]": {"conditions": "12 h, 10 µM, compound concentration 10 uM"}, "[6]": {"conditions": "24 h, 1 µM, compound concentration 1 uM"}}, "note": "Values joined by “and” are separate entries in the source; they are usually repeats but may differ in a detail not shown here. Identical values can stand only once."}
{"compound": "O=C1CCCN1CCNc1nc(Nc2ccc(Cl)c(Cl)c2)ncc1C(F)(F)F", "values": [{"measurement": "Population Healthy Nuclei (%)", "setting": "U2OS; [1]", "result": "86% and 70%"}, {"measurement": "Population Hoechst High Intensity Objects (%)", "setting": "U2OS; [1]", "result": 0, "unit": "%"}, {"measurement": "Population Membrane Permeable-Phenotype (%)", "setting": "U2OS; [1]", "result": 3, "unit": "%"}, {"measurement": "Population Mitochondria Different-Phenotype (%)", "setting": "U2OS; [1]", "result": "1% and 0%"}, {"measurement": "Population Mitotic Cells (%)", "setting": "U2OS; [1]", "result": "29% and 20%"}, {"measurement": "Population Normal (%)", "setting": "U2OS; [1]", "result": 100, "unit": "%"}, {"measurement": "Population Pyknosed Nuclei (%)", "setting": "U2OS; [1]", "result": "10% and 12%"}, {"measurement": "Population Tubulin-Different-Phenotype (%)", "setting": "U2OS; [1]", "result": "57% and 35%"}, {"measurement": "Population Apoptotic (%)", "setting": "U2OS; [2]", "result": "71% and 84%"}, {"measurement": "Population Fragmented Nuclei (%)", "setting": "U2OS; [2]", "result": "8% and 3%"}, {"measurement": "Population Healthy Nuclei (%)", "setting": "U2OS; [2]", "result": "79% and 92%"}, {"measurement": "Population Hoechst High Intensity Objects (%)", "setting": "U2OS; [2]", "result": 0, "unit": "%"}, {"measurement": "Population Membrane Permeable-Phenotype (%)", "setting": "U2OS; [2]", "result": "0% and 1%"}, {"measurement": "Population Mitochondria Different-Phenotype (%)", "setting": "U2OS; [2]", "result": "2% and 0%"}, {"measurement": "Population Mitotic Cells (%)", "setting": "U2OS; [2]", "result": "28% and 15%"}, {"measurement": "Population Normal (%)", "setting": "U2OS; [2]", "result": 100, "unit": "%"}, {"measurement": "Population Pyknosed Nuclei (%)", "setting": "U2OS; [2]", "result": "12% and 4%"}, {"measurement": "Population Tubulin-Different-Phenotype (%)", "setting": "U2OS; [2]", "result": "95% and 87%"}, {"measurement": "Population Apoptotic (%)", "setting": "U2OS; [3]", "result": "86% and 75%"}, {"measurement": "Population Fragmented Nuclei (%)", "setting": "U2OS; [3]", "result": "5% and 6%"}, {"measurement": "Population Healthy Nuclei (%)", "setting": "U2OS; [3]", "result": "79% and 76%"}, {"measurement": "Population Hoechst High Intensity Objects (%)", "setting": "U2OS; [3]", "result": 0, "unit": "%"}, {"measurement": "Population Membrane Permeable-Phenotype (%)", "setting": "U2OS; [3]", "result": "4% and 2%"}, {"measurement": "Population Mitochondria Different-Phenotype (%)", "setting": "U2OS; [3]", "result": "0% and 2%"}, {"measurement": "Population Mitotic Cells (%)", "setting": "U2OS; [3]", "result": "13% and 25%"}, {"measurement": "Population Normal (%)", "setting": "U2OS; [3]", "result": "99% and 100%"}, {"measurement": "Population Pyknosed Nuclei (%)", "setting": "U2OS; [3]", "result": "14% and 17%"}, {"measurement": "Population Tubulin-Different-Phenotype (%)", "setting": "U2OS; [3]", "result": "67% and 47%"}, {"measurement": "Population Apoptotic (%)", "setting": "HEK-293T; [4]", "result": "57% and 53%"}, {"measurement": "Population Fragmented Nuclei (%)", "setting": "HEK-293T; [4]", "result": "5% and 3%"}, {"measurement": "Population Healthy Nuclei (%)", "setting": "HEK-293T; [4]", "result": "80% and 83%"}, {"measurement": "Population Hoechst High Intensity Objects (%)", "setting": "HEK-293T; [4]", "result": 9, "unit": "%"}, {"measurement": "Population Membrane Permeable-Phenotype (%)", "setting": "HEK-293T; [4]", "result": "3% and 1%"}, {"measurement": "Population Mitochondria Different-Phenotype (%)", "setting": "HEK-293T; [4]", "result": "26% and 20%"}, {"measurement": "Population Mitotic Cells (%)", "setting": "HEK-293T; [4]", "result": "42% and 46%"}, {"measurement": "Population Normal (%)", "setting": "HEK-293T; [4]", "result": 90, "unit": "%"}, {"measurement": "Population Pyknosed Nuclei (%)", "setting": "HEK-293T; [4]", "result": 13, "unit": "%"}, {"measurement": "Population Tubulin-Different-Phenotype (%)", "setting": "HEK-293T; [4]", "result": "60% and 61%"}, {"measurement": "Total Cell Count", "setting": "HEK-293T; [4]", "result": "624 and 889"}, {"measurement": "Population Apoptotic (%)", "setting": "HEK-293T; [5]", "result": "57% and 62%"}, {"measurement": "Population Fragmented Nuclei (%)", "setting": "HEK-293T; [5]", "result": "3% and 5%"}, {"measurement": "Population Healthy Nuclei (%)", "setting": "HEK-293T; [5]", "result": 76, "unit": "%"}, {"measurement": "Population Hoechst High Intensity Objects (%)", "setting": "HEK-293T; [5]", "result": "11% and 7%"}, {"measurement": "Population Membrane Permeable-Phenotype (%)", "setting": "HEK-293T; [5]", "result": "5% and 4%"}, {"measurement": "Population Mitochondria Different-Phenotype (%)", "setting": "HEK-293T; [5]", "result": "30% and 21%"}, {"measurement": "Population Mitotic Cells (%)", "setting": "HEK-293T; [5]", "result": "42% and 37%"}, {"measurement": "Population Normal (%)", "setting": "HEK-293T; [5]", "result": "88% and 92%"}, {"measurement": "Population Pyknosed Nuclei (%)", "setting": "HEK-293T; [5]", "result": "19% and 18%"}, {"measurement": "Population Tubulin-Different-Phenotype (%)", "setting": "HEK-293T; [5]", "result": "67% and 66%"}, {"measurement": "Total Cell Count", "setting": "HEK-293T; [5]", "result": "488 and 473"}, {"measurement": "Population Apoptotic (%)", "setting": "HEK-293T; [6]", "result": "57% and 53%"}, {"measurement": "Population Fragmented Nuclei (%)", "setting": "HEK-293T; [6]", "result": "9% and 7%"}, {"measurement": "Population Healthy Nuclei (%)", "setting": "HEK-293T; [6]", "result": "80% and 81%"}, {"measurement": "Population Hoechst High Intensity Objects (%)", "setting": "HEK-293T; [6]", "result": "8% and 9%"}, {"measurement": "Population Membrane Permeable-Phenotype (%)", "setting": "HEK-293T; [6]", "result": "2% and 1%"}, {"measurement": "Population Mitochondria Different-Phenotype (%)", "setting": "HEK-293T; [6]", "result": "5% and 4%"}, {"measurement": "Population Mitotic Cells (%)", "setting": "HEK-293T; [6]", "result": "42% and 46%"}, {"measurement": "Population Normal (%)", "setting": "HEK-293T; [6]", "result": "91% and 90%"}, {"measurement": "Population Pyknosed Nuclei (%)", "setting": "HEK-293T; [6]", "result": 10, "unit": "%"}, {"measurement": "Population Tubulin-Different-Phenotype (%)", "setting": "HEK-293T; [6]", "result": "32% and 31%"}, {"measurement": "Total Cell Count", "setting": "HEK-293T; [6]", "result": "951 and 1356"}, {"measurement": "Population Apoptotic (%)", "setting": "HEK-293T; [1]", "result": "56% and 71%"}, {"measurement": "Population Fragmented Nuclei (%)", "setting": "HEK-293T; [1]", "result": "7% and 5%"}, {"measurement": "Population Healthy Nuclei (%)", "setting": "HEK-293T; [1]", "result": "78% and 79%"}, {"measurement": "Population Hoechst High Intensity Objects (%)", "setting": "HEK-293T; [1]", "result": "8% and 7%"}, {"measurement": "Population Membrane Permeable-Phenotype (%)", "setting": "HEK-293T; [1]", "result": "5% and 3%"}, {"measurement": "Population Mitochondria Different-Phenotype (%)", "setting": "HEK-293T; [1]", "result": "13% and 8%"}, {"measurement": "Population Mitotic Cells (%)", "setting": "HEK-293T; [1]", "result": "43% and 28%"}, {"measurement": "Population Normal (%)", "setting": "HEK-293T; [1]", "result": "91% and 92%"}, {"measurement": "Population Pyknosed Nuclei (%)", "setting": "HEK-293T; [1]", "result": "13% and 15%"}, {"measurement": "Population Tubulin-Different-Phenotype (%)", "setting": "HEK-293T; [1]", "result": "39% and 36%"}, {"measurement": "Total Cell Count", "setting": "HEK-293T; [1]", "result": "751 and 650"}, {"measurement": "Population Apoptotic (%)", "setting": "HEK-293T; [2]", "result": "17% and 24%"}, {"measurement": "Population Fragmented Nuclei (%)", "setting": "HEK-293T; [2]", "result": "14% and 12%"}, {"measurement": "Population Healthy Nuclei (%)", "setting": "HEK-293T; [2]", "result": "82% and 83%"}, {"measurement": "Population Hoechst High Intensity Objects (%)", "setting": "HEK-293T; [2]", "result": "10% and 12%"}, {"measurement": "Population Membrane Permeable-Phenotype (%)", "setting": "HEK-293T; [2]", "result": "6% and 2%"}, {"measurement": "Population Mitochondria Different-Phenotype (%)", "setting": "HEK-293T; [2]", "result": 0, "unit": "%"}, {"measurement": "Population Mitotic Cells (%)", "setting": "HEK-293T; [2]", "result": "82% and 75%"}, {"measurement": "Population Normal (%)", "setting": "HEK-293T; [2]", "result": "89% and 87%"}, {"measurement": "Population Pyknosed Nuclei (%)", "setting": "HEK-293T; [2]", "result": 3, "unit": "%"}, {"measurement": "Population Tubulin-Different-Phenotype (%)", "setting": "HEK-293T; [2]", "result": "14% and 17%"}, {"measurement": "Total Cell Count", "setting": "HEK-293T; [2]", "result": "2336 and 2853"}, {"measurement": "Population Apoptotic (%)", "setting": "HEK-293T; [3]", "result": "23% and 27%"}, {"measurement": "Population Fragmented Nuclei (%)", "setting": "HEK-293T; [3]", "result": "11% and 9%"}, {"measurement": "Population Healthy Nuclei (%)", "setting": "HEK-293T; [3]", "result": "83% and 86%"}, {"measurement": "Population Hoechst High Intensity Objects (%)", "setting": "HEK-293T; [3]", "result": "8% and 5%"}, {"measurement": "Population Membrane Permeable-Phenotype (%)", "setting": "HEK-293T; [3]", "result": "5% and 4%"}, {"measurement": "Population Mitochondria Different-Phenotype (%)", "setting": "HEK-293T; [3]", "result": "2% and 3%"}, {"measurement": "Population Mitotic Cells (%)", "setting": "HEK-293T; [3]", "result": "76% and 72%"}, {"measurement": "Population Normal (%)", "setting": "HEK-293T; [3]", "result": "91% and 94%"}, {"measurement": "Population Pyknosed Nuclei (%)", "setting": "HEK-293T; [3]", "result": "5% and 4%"}, {"measurement": "Population Tubulin-Different-Phenotype (%)", "setting": "HEK-293T; [3]", "result": "16% and 28%"}, {"measurement": "Total Cell Count", "setting": "HEK-293T; [3]", "result": "1562 and 1106"}]}
